Assay outcomes: PubChem, several laboratories
PHOSPHO1 block = PubChem AID 1565 | recombinant PHOSPHO1, absorbance phosphatase assay | Phosphoethanolamine/phosphocholine phosphatase (Homo sapiens), Q8TCT1 | inhibition, % at 13.3 µM | hit rate 1.1% among 290,000; in the data active = inhibition above about 60%
MrgX1 antag = antagonists of human MrgX1 receptor, primary screen, HEK293 cells, Fluo-4 calcium flux | AID 588676, 2011 | B-score at 10 µM | BAM8-22 antagonism; hits give low values | Mas-related G-protein coupled receptor member X1 (Homo sapiens), Q96LB2 | hit rate 1.3% among 310,000;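 active = calcium-response B-score plate-corrected more than 3 library SD below zero, starting fluorescence within 5 deviations, no agonist response on first addition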;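 note: peak minus trough fluorescence over baseline after final BAM8-22 challenge near maximal dose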
Target sequence (Q96LB2 whole entry, looked up): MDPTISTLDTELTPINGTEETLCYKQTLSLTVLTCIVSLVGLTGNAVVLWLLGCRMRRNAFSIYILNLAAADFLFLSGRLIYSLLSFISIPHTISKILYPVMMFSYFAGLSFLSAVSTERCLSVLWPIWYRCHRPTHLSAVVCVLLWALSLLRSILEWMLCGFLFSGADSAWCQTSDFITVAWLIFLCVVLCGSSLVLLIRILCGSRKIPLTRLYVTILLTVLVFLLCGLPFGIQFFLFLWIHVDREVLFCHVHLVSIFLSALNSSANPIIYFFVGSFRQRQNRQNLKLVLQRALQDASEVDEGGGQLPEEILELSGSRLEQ
RGS4 block = RGS4 inhibitors, primary screen, cell-based, HEK293 M3R inducible RGS4, calcium flux; Regulator of G-protein signaling 4 (Homo sapiens), P49798; Fluo-4 calcium flux; hits give high values; triggered by carbachol at its EC20; B-score at 10 µM; hit rate 0.45% among 310,000; AID 463165, 2010;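 active = B-score, a plate-corrected calcium signal, over three deviations above library mean, with baseline fluorescence within five deviations of library mean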;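 note: RGS4 expression induced by doxycycline in cells with stable M3 receptor; B-score is computed from the integrated fluorescence ratio over baseline after carbachol; higher B-score means a larger calcium signal and so more RGS4 inhibition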
Target sequence (P49798 whole entry, looked up): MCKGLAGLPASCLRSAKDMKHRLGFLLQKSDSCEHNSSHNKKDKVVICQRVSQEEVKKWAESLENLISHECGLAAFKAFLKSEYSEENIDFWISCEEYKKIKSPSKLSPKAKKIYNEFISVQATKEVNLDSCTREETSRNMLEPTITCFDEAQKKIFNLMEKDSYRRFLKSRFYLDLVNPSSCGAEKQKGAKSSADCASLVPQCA
MrgX1 PAM = positive allosteric modulators of MrgX1, primary screen, HEK293 cells, Fluo-4 calcium flux | AID 588675, 2011 | FDSS; hits give high values | B-score at 10 µM | hit rate 0.63% among 310,000 | Mas-related G-protein coupled receptor member X1 (Homo sapiens), Q96LB2;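 active = plate-corrected calcium response at least 3 library SD above typical, normal starting fluorescence, not activating the receptor alone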;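 note: compound read alongside a low EC10 to EC30 dose of BAM8-22 agonist; peak minus trough fluorescence over baseline measured at the second addition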
MrgX1 agonist = agonists of human MrgX1 receptor, primary screen, HEK293 cells, Fluo-4 calcium flux | Mas-related G-protein coupled receptor member X1 (Homo sapiens), Q96LB2 | Fluo-4 calcium fluorescence, agonist mode; hits give high values | B-score at 10 µM | hit rate 0.44% among 310,000;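 active = calcium response B-score plate-corrected fluorescence ratio at least 3 library SD, with starting fluorescence B-score inside 5 SD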
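Test system: HEK293 cells stably expressing human MrgX1 receptor; amount: 15,000 cells per well; doses: compound delivered in addition one of three; times: overnight plating before 1 h dye loading; detection: Fluo-4 NW calcium-flux fluorescence, kinetic read; read-out basis: B-scored fluorescence response ratio; controls: positive and negative controls per plate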
RGS4 act = RGS4 potentiators or activators, primary screen, cell-based, HEK293 M3R inducible RGS4, calcium flux | AID 463111, 2010 | B-score at 10 µM | hit rate 0.92% among 310,000 | carbachol calcium flux Fluo4; hits give low values;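 active = B-score of the integrated calcium signal more than 4 SD below the library mean, with starting fluorescence not abnormally high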;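 note: negative B-score means reduced calcium response which marks RGS4 activation or potentiation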
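Assay system: HEK293 FlpIn-TREx cells, stable M3R, doxycycline-inducible RGS4 / Probe or stimulus: carbachol, ECmax concentration / Times: overnight RGS4 induction, 30 min dye load 37 °C, 20 min compound RT / Signal: kinetic calcium fluorescence imaging with Fluo4-AM dye, 2 µM / Measure: Agonist-evoked peak-minus-minimum fluorescence over baseline, integrated ratio, B score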
RGS4 inh valid = enhanced carbachol calcium response, M3R/RGS4 cells, RGS4 inhibitor project, cell-based, validation screen, HEK293 M3R/RGS4, calcium flux; AID 492999, 2010; carbachol calcium Fluo-4 fluorescence; carbachol added at its EC20; 0 = buffer wells, 100 = carbachol control; calcium response, % at 10 µM; hit rate 65% among 1,700; shares compounds with RGS4 block;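 active = duplicate-averaged calcium response above the buffer-only control mean plus 5 SD of those controls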;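 note: integrated fluorescence ratio F max minus min over baseline F0; higher response in RGS4-induced cells means RGS4 inhibition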
RGS4 uninduced = carbachol calcium response in non-induced M3R cells, confirmation, counter-screen for RGS4 inhibitor project, cell-based, HEK293 M3R; shares compounds with RGS4 block; hit rate 20% among 1,900; AID 493000, 2010; activity (percent), % at 10 µM; carbachol calcium Fluo-4; submaximal (EC20) carbachol stimulus; buffer wells 0%, carbachol control wells 100%; call rule not given here;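 note: RGS4 induction absent so cells express M3R without RGS4; higher means more calcium signal and flags a non-specific hit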
M3R basal Ca ctr = signal in non-induced cells without carbachol, RGS4 inhibitor counter-screen; shares compounds with RGS4 block; HEK293 M3R/RGS4 non-induced, Fluo-4 calcium, no carbachol; normalised: buffer wells 0%, carbachol wells 100%; calcium response (agonist-mode artifact), % at 10 µM; hit rate 22% among 1,900;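 active = duplicate-averaged calcium rise in uninduced cells above buffer wells' mean plus 5 SD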
MrgX1 ag confirm = MrgX1 receptor agonists, duplicate retest, confirmation, HEK293 cells, Fluo-4 calcium flux; AID 602412, 2012; Fluo-4 calcium fluorescence, FDSS; activation, % at 10 µM; hit rate 78% among 600; shares compounds with MrgX1 agonist;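 active = calcium signal rise, corrected for plate position, at least 3 library SD high, with starting brightness within 5 such deviations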
HEK293 Ca flux = nonspecific calcium signal in parental HEK293, confirmation, counter-screen for MrgX1 antagonist project, parental HEK293 cells, Fluo-4 calcium flux; Fluo-4 calcium fluorescence, FDSS; shares compounds with MrgX1 antag; hit rate 2% among 4,000; fluorescence ratio F(max-min)/F0 at 10 µM; AID 624111, 2012;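 active = duplicate-averaged calcium fluorescence ratio at least three times the standard deviation of buffer wells, a nonspecific response in parental cells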
HEK293 Ca counter = calcium response in parental HEK293 cells, primary screen, counter-screen for MrgX1 allosteric activator project, cell-based, Fluo-4 calcium flux, duplicate; shares compounds with MrgX1 antag; Fluo-4 fluorescence ratio; hits give high values; fluorescence ratio F(max-min)/F0 at 10 µM; hit rate 0.4% among 4,000; AID 624114, 2012;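 active = calcium fluorescence ratio, averaged over duplicates, at least 3 SD of the buffer-well ratio, meaning a nonspecific response in receptor-free cells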;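 note: untransfected parental HEK293 lacking MrgX1 used as counterscreen for MrgX1 allosteric activators; fluorescence change taken during the second addition on a kinetic imager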
HEK293 Ca cntr2 = calcium response in parental HEK293 cells, primary screen, counter-screen for MrgX1 agonist project, cell-based, Fluo-4 calcium flux, duplicate, agonist mode | AID 624115, 2012 | shares compounds with MrgX1 antag | hit rate 8.7% among 4,000 | fluorescence ratio F(max-min)/F0 at 10 µM | Fluo-4 calcium fluorescence (FDSS); hits give high values;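 active = calcium fluorescence ratio at least three times the spread of buffer wells, meaning a non-specific response in parental cells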
Starred values were filed as active, the others as inactive; i = inactive; x = no result given. An excerpt weighted towards active compounds, which were near 4.5% of everything screened.

SMILES	PHOSPHO1 block	MrgX1 antag	RGS4 block	MrgX1 PAM	MrgX1 agonist	RGS4 act	RGS4 inh valid	RGS4 uninduced	M3R basal Ca ctr	others
O=C1CCCN1CC#CCN1CCCC1	41	i	i	i	52*	i	x	x	x	MrgX1 ag confirm=226%*;HEK293 Ca flux=i;HEK293 Ca counter=i;HEK293 Ca cntr2=49*
CC(C)c1oc(=O)cc2c1[C@@H](O)[C@H]1OC(=O)[C@@]3(C)C[C@@H](O)[C@@H](O)[C@@]2(C)C13 (stereo partly specified)	1	i	i	i	i	i	x	x	x
CNc1ccc2oc(C[C@H]3O[C@@]4(CC[C@H]3C)O[C@H]([C@H](C)C(=O)c3ccc[nH]3)[C@H](C)C[C@H]4C)nc2c1C(=O)O	8	i	i	i	160*	i	x	x	x	MrgX1 ag confirm=823%*;HEK293 Ca flux=i;HEK293 Ca counter=i;HEK293 Ca cntr2=158*
O=c1oc2ccccc2c(O)c1C(c1ccc([N+](=O)[O-])cc1)c1c(O)c2ccccc2oc1=O	11	x	4.9*	x	x	i	30%*	i	i
CC1=C2C(=O)C3C(CC=C4CC(O)CCC43C)C2CCC12OC1CC(C)CNC1C2C (stereo unspecified)	30	i	i	i	i	i	x	x	x
COc1ccc(OCC#CCN2CCC(C)CC2)cc1	13	i	i	i	i	i	x	x	x
O=C(N/N=C/c1c(O)n(Cc2ccccc2)c(=O)[nH]c1=O)c1ccncc1	48	i	i	i	i	i	x	34%*	i
NC(=O)c1cn(C2OC(CO)C(O)C2O)c2ncnc(N)c12 (stereo unspecified)	-16	i	i	i	i	i	x	x	x
Cc1cc(C)cc(N2C(=O)NC(=O)/C(=C/c3cccn3-c3ccc(Cl)cc3)C2=O)c1	3	i	i	i	i	i	i	i	i
C=CCN1C(=O)NC(=O)/C(=C/C=C/c2ccccc2)C1=O	18	x	5.3*	x	x	i	26%*	i	18%*
O=C1NC(=O)C(=Cc2ccc(-c3ccc(F)cc3O)o2)C(=O)N1	-37	i	40*	i	i	i	74%*	32%*	10%*
CN1CCN(c2nc(N)c(Br)c(Cl)n2)CC1	43	i	i	i	i	i	x	x	x
O=C1/C(=C\c2ccncc2)N2CCC1CC2	20	i	i	i	i	i	x	x	x
O=C1/C(=C\c2ccc(Cl)c(Cl)c2)N2CCC1CC2	43	i	21*	i	i	i	16%*	i	i
Cc1ccc(C2=NC(C)(C)N3C2C3c2ccc([N+](=O)[O-])cc2)cc1 (stereo unspecified)	-9	i	i	i	i	i	x	x	x
COc1ccc(-c2nn(CCC#N)cc2C(=O)Nc2ccccc2)cc1OC	19	i	i	i	i	i	x	x	x
Cc1cccc(NP(=O)(Oc2ccccc2)Oc2ccccc2)c1C	-20	i	i	i	i	i	x	x	x
C=CCN1C[C@@H](C)N(C(c2ccc(C(=O)N(CC)CC)cc2)c2cccc(OC)c2)C[C@@H]1C (stereo partly specified)	x	i	x	i	i	x	x	x	x
O=C1c2cccc3cccc(c23)C(=O)N1/N=C/c1c(O)n(-c2ccccc2)c(=O)[nH]c1=O	29	i	i	i	i	i	x	x	x
C[C@H]1CCC[C@@H](O)CCC/C=C/c2cc(O)cc(O)c2C(=O)O1	7	i	i	i	31*	i	x	x	x	MrgX1 ag confirm=176%*;HEK293 Ca flux=i;HEK293 Ca counter=i;HEK293 Ca cntr2=i
CCCc1[nH]nc2c1C1(C(=O)N(CC(N)=O)c3ccccc31)C(C(=O)OC)=C(N)O2 (stereo unspecified)	16	i	i	i	i	i	i	i	i
CC(C)(C)c1ccc(O)c(N=Cc2c(O)ccc3ccccc23)c1	x	i	i	i	56*	i	x	x	x	MrgX1 ag confirm=115%*;HEK293 Ca flux=i;HEK293 Ca counter=i;HEK293 Ca cntr2=46*
CC1(C)CSC(=NCc2ccccc2)N1	13	i	i	i	164*	i	x	x	x	MrgX1 ag confirm=677%*;HEK293 Ca flux=i;HEK293 Ca counter=i;HEK293 Ca cntr2=129*
Cc1ccc(C2=NCC(=O)Nc3ccc(Br)cc32)cc1	14	i	i	i	i	i	x	x	x
N[C@@H](Cc1cc(Br)c(O)c(Br)c1)C(=O)O	6	i	6.7*	i	i	i	12%*	i	i
CCNC(=O)[C@H]1O[C@@H](n2cnc3c(N)ncnc32)[C@H](O)[C@@H]1O	20	i	9.8*	i	i	i	34%*	i	i
CC(CN(C)C1CCN(C)CC1)c1ccccc1 (stereo unspecified)	19	i	i	i	i	i	x	x	x
CC(=O)OC1CC[C@@]2(C)C(=CC(=O)C3C4CCC(OC(C)=O)[C@@]4(C)CCC32)C1 (stereo partly specified)	x	i	i	i	i	i	x	x	x
